In brackets after ≈: the same amount, converted by molar mass.
What was measured:
[1] = Photostability of compound under 1.2 mil lux.h white light and 200 W.h/m2 UV light assessed parent compound remaining using crystalline form of sample by chromatographic method; assay type: physicochemical
[2] = Stability of compound at 40 degC and 75% relative humidity assessed parent compound remaining measured after 3 months using crystalline form of sample by chromatographic method; assay type: physicochemical; conditions: solid sample, read-out: Stabilty
[3] = Photostability of compound under 1.2 mil lux.h white light and 200 W.h/m2 UV light assessed parent compound remaining using amorphous form of sample by chromatographic method; assay type: physicochemical
[4] = Stability of compound at 40 degC and 75% relative humidity assessed parent compound remaining measured after 3 months using amorphous form of sample by chromatographic method; assay type: physicochemical; conditions: solid sample, read-out: Stabilty
Cytochrome P450 1A2 = target: T1, Cytochrome P450 1A2 (Homo sapiens, UniProt P05177); experiment: Inhibition of CYP1A2 in human liver microsomes; assay type: ADME
T1 sequence (P05177 whole entry): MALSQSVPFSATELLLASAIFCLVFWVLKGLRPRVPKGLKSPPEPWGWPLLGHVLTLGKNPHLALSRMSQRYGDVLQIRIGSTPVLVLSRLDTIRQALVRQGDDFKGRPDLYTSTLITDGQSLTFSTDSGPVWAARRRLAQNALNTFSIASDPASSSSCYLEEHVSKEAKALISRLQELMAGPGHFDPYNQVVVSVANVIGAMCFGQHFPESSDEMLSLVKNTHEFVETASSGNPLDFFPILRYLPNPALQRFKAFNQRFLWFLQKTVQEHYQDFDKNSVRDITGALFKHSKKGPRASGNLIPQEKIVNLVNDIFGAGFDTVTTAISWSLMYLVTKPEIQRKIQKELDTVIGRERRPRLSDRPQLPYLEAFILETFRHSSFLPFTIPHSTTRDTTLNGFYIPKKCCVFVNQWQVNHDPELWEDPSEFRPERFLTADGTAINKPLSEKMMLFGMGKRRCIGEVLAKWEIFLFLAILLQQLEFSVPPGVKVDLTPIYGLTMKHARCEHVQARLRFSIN
How it was run: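 High-throughput human liver microsome panel of five CYP isoforms; inhibition reported as IC50.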

[5] = Antitumor activity against human […] cells xenografted in CB17 SCID mouse assessed as tumor growth inhibition at 2 mg/kg, po administered daily via oral gavage for 21 days relative to control; assay type: functional; conditions: MCF7, po, time 21 day, read-out: TGI
MCF7 = experiment: Antiproliferative activity against human wild-type MCF7 cells assessed as decrease in estradiol-mediated cell viability incubated for 4 to 6 days by SYTOX Green dye based fluorescence assay; assay type: functional
Histamine H3 receptor = Histamine H3 receptor (Homo sapiens, UniProt Q9Y5N1); experiment: Antagonist activity at human histamine H3 receptor expressed in CHO-K1 cells after 10 mins by HTRF assay; assay type: cell-based
[6] = Clearance in rat at 0.5 mg/kg, iv or 1 mg/kg, po relative to liver blood flow; assay type: ADME, organism-based; conditions: in vivo
How it was run: (§1)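 Rat PK: single IV dose 0.5 mg/kg and oral dose 1 mg/kg, formulated in 5% DMSO:95% hydroxypropyl-β-cyclodextrin (30% w/v), dosed at 1 mL/kg IV and 4 mL/kg PO.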

[7] = Fraction absorbed in mouse at 2 mg/kg, iv or 5 mg/kg, po; assay type: ADME, organism-based; conditions: in vivo, read-out: Fabs
[8] = Solubility of compound in stimulated gastric fluid using crystalline form of sample; assay type: physicochemical; conditions: simulated gastric fluid
[9] = Solubility of compound in FASSIF at pH 6.5 using crystalline form of sample; assay type: physicochemical
[10] = Chemical stability of compound assessed as drug degradation in buffer at pH 10 stored at 22 to 60 degreeC measured after 5 days; assay type: physicochemical; conditions: pH 10, 120 h, time 5 day
[11] = Half-life in rat at 0.5 mg/kg, iv or 1 mg/kg, po; assay type: ADME, organism-based; conditions: in vivo; how it was run: as §1
[12] = Volume of distribution at steady state in rat at 0.5 mg/kg, iv or 1 mg/kg, po; assay type: ADME, organism-based; conditions: in vivo, read-out: Vdss
How it was run: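 Rat dosed IV at 0.5 mg/kg and PO at 1 mg/kg, both formulated in 5% DMSO:95% hydroxypropyl-β-cyclodextrin (30% w/v), at 1 mL/kg IV and 4 mL/kg PO. Vdss (L/kg) derived from the pharmacokinetic profile after dosing.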

[13] = Dissociation constant, dibasic pKa of compound in 0.1 M potassium chloride in presence of azetidine by UV-vis spectroscopy; assay type: physicochemical
[14] = Fraction unbound in dog plasma; assay type: ADME, cell-free, Canis lupus familiaris

Chain of Histamine H3 receptor (Q9Y5N1 whole entry): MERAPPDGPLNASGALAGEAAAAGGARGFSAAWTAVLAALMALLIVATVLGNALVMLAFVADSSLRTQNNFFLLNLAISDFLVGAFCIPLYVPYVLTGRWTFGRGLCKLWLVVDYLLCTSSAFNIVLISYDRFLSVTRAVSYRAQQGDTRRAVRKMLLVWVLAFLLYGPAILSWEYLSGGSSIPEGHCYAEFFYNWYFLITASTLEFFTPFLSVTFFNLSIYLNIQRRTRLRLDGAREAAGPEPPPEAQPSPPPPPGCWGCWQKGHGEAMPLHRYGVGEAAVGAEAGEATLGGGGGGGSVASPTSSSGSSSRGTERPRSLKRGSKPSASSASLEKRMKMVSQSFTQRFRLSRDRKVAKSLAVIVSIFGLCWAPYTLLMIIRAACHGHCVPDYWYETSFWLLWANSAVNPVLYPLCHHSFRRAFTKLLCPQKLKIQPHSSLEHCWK

C[C@@H]1Cc2c(ccc3[nH]ncc23)[C@@H](c2ccc(NC3CN(CCCF)C3)cn2)N1CC(F)(F)F [CAMIZESTRANT]
Stabilty [1]: 98.9%
remaining at 2190 h [2]: 99.3%
Stabilty [3]: 78.9%
remaining at 2190 h [4]: 90.5%
IC50 (Cytochrome P450 1A2): > 30 µM
inhibition in vivo at 2 mg/kg [5]: 73%
IC50 (MCF7): 5.01 nM
IC50 (Histamine H3 receptor): 330 nM
CL [6]: 106%
Fa [7]: 50%
solubility thermodynamic [8]: > 10000 µg/mL
solubility thermodynamic [9]: 1500 µg/mL (≈ 3.15 mM)
Stabilty [10]: Unstable
half-life [11]: 180 min
Vd [12]: 13 L/kg
pKa [13]: 8.4
fraction unbound [14]: 0.15

— ChEMBL document CHEMBL4673245, “Discovery of AZD9833, a Potent and Orally Bioavailable Selective Estrogen Receptor Degrader and Antagonist” (J Med Chem, 2020)
